Test results from ChEMBL document CHEMBL5331127, “Discovery of ARD-2051 as a Potent and Orally Efficacious Proteolysis Targeting Chimera (PROTAC) Degrader of Androgen Receptor for the Treatment of Advanced Prostate Cancer” (J Med Chem, 2023).
The source made the active and inactive calls. No cut-off for these calls is given here.

Tests used:
[1] = Drug concentration in ICR mouse plasma at 10 mg/kg, po measured after 1 hr; type: ADME, organism-based
Summary of the method: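 Mice given a single 10 mg/kg dose by oral gavage, 3 mice per time point. Plasma drug levels measured at 1, 3, 6 and 24 h; mean ± SD reported.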

Androgen receptor = molecular target: T1, Androgen receptor (Homo sapiens, UniProt P10275); assay: Induction of androgen receptor degradation in human VCaP cells incubated for 24 hrs by Western blot analysis; type: cell-based
T1 sequence (P10275 whole entry): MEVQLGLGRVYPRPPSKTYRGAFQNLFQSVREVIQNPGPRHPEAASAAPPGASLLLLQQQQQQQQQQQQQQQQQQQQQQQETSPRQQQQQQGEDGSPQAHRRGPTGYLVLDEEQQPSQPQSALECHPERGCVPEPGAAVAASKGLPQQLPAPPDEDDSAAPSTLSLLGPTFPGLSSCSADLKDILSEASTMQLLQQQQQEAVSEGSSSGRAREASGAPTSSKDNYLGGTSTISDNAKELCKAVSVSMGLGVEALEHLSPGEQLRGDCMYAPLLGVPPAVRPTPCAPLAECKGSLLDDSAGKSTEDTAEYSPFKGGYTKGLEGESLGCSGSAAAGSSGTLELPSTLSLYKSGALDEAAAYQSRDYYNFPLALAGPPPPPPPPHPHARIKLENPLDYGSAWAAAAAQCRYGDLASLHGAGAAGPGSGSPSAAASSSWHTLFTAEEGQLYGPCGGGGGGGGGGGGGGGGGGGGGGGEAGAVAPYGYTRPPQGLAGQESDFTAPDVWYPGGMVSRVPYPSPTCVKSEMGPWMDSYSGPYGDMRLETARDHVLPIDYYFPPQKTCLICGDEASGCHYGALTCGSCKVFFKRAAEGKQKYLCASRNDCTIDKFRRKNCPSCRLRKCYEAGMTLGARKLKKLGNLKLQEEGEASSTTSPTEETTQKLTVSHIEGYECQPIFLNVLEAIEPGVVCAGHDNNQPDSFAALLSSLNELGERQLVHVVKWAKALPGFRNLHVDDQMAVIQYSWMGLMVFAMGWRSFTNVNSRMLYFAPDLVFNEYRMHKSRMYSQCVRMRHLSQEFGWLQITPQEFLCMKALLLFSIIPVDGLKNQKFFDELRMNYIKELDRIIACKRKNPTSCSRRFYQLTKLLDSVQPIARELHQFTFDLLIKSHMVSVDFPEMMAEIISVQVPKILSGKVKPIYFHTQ

VCaP [2] = assay: Induction of androgen receptor degradation in human VCaP cells at 100 nM pretreated with MLN4924 for 2 hrs followed by compound addition and 3 hrs by Western blot analysis; type: functional, cell-based; conditions: time 5.0 hrs
Summary of the method: (§1)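 LNCaP or VCaP cells pretreated 2 h with DMSO, ARi-12 (10 μM), thalidomide (10 μM), MG-132 (3 μM) or MLN4924 (0.5 μM), then given degrader at 100 nM for 3 h. AR measured by Western blot with GAPDH as loading control.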

LNCaP = assay: Induction of androgen receptor degradation in human LNCaP cells at 100 nM pretreated with ARi-12 for 2 hrs followed by compound addition and 3 hrs by Western blot analysis; type: functional, cell-based; conditions: time 5.0 hrs; summary of the method: as §1
VCaP [3] = assay: Downregulation of KLK3 gene expression in human VCaP cells incubated for 24 hrs by qRT-PCR analysis; type: functional, cell-based; conditions: dose 0.03-30 nM
Summary of the method: (§2)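 LNCaP cells (RPMI 1640) or VCaP cells (DMEM Glutamax), both with 10% FBS, treated for 24 h. KLK3 mRNA measured by qRT-PCR and calculated by the comparative CT method against GAPDH and vehicle.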

[4] = Downregulation of KLK3 gene expression in human LNCaP cells at 10 nM incubated for 24 hrs by qRT-PCR analysis; type: functional; summary of the method: as §2
[5] = Metabolic stability in mouse hepatocytes assessed as half life at 1 uM measured upto 120 mins in presence of NADPH by LC-MS/MS analysis; type: ADME, cell-based, Hepatocyte; conditions: 2 h
[6] = Metabolic stability in rat hepatocytes assessed as half life at 1 uM measured upto 120 mins in presence of NADPH by LC-MS/MS analysis; type: ADME, cell-based, Hepatocyte; conditions: 2 h
[7] = Metabolic stability in dog plasma assessed as half life at 1 uM measured upto 120 mins by LC-MS/MS analysis; type: ADME, cell-free, Canis lupus familiaris; conditions: 2 h
Summary of the method: (§3)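 Compound at 1 μM final in pre-warmed plasma of each species, 37 °C for up to 2 h. ACN/IS quench at 0, 5, 15, 30, 60 and 120 min; LC/MS. Procaine as reference (benfluorex for rat). t1/2 = 0.693/slope of ln(fraction remaining) versus time.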

[8] = Metabolic stability in human plasma assessed as half life at 1 uM measured upto 120 mins by LC-MS/MS analysis; type: ADME, cell-free; conditions: 2 h; summary of the method: as §3
[9] = Plasma protein binding in monkey at 1 uM after 5 hrs by equilibrium dialysis based LC-MS/MS analysis; type: ADME, cell-free, Macaca mulatta; conditions: rhesus monkey
Summary of the method: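 Equilibrium dialysis of pooled plasma of each species spiked at 1 μM against 0.1 M sodium phosphate, pH 7.4. 5 h at 37 °C with shaking at 60 rpm. Both sides matrix-matched, ACN/IS quench, LC/MS. % bound = 100 − (buffer/plasma peak-area ratio × 100); recovery also calculated. Warfarin as reference.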

Cytochrome P450 2C19 = Cytochrome P450 2C19 (Homo sapiens, UniProt P33261); assay: Inhibition of CYP2C19 in human liver microsomes preincubated for 5 mins followed by NADPH addition and measured after 10 mins by LC/MS analysis; type: ADME, Microsome
[10] = Clearance in Beagle dog at 1 mg/kg, iv measured upto 24 hrs by LC-MS/MS analysis; type: ADME, organism-based, Canis lupus familiaris; conditions: in vivo
Summary of the method: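 Male ICR mice (2 mg/kg), male SD rats (1 mg/kg) or male Beagle dogs (1 mg/kg) given a single intravenous dose in 10% PEG400 + 90% PBS adjusted to pH 8.0 with NaOH.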

[11] = Oral bioavailability in ICR mouse at 5 mg/kg measured up to 24 hrs by LC-MS/MS analysis; type: ADME, organism-based; conditions: in vivo
Summary of the method: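 Male ICR mice. IV 2 mg/kg and PO 5 mg/kg, both in 10% PEG400 + 90% PBS adjusted to pH 8.0. Plasma sampled to 24 h; F from IV and PO exposure.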

Mus musculus [12] = assay: In vivo induction of androgen receptor degradation in human VCaP cells xenografted in CB17 SCID mouse at 12.5 mg/kg, po measured upto 24 hrs by […] analysis; type: functional, organism-based
Mus musculus [13] = assay: In vivo induction of androgen receptor degradation in human VCaP cells xenografted in CB17 SCID mouse assessed as reduction in FKBP5 mRNA level at 12.5 mg/kg, po measured after 6 to 24 hrs by qRT-PCR analysis; type: functional, organism-based; conditions: time 6-24 hrs
[14] = Drug concentration in CB17 SCID mouse tumor xenografted with human VCaP cells at 12.5 mg/kg, po measured after 6 hrs by LC-MS/MS analysis; type: ADME, organism-based, Neoplasm; conditions: read-out: Ct
Summary of the method: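 SCID mice bearing one VCaP tumour each given a single oral 12.5 mg/kg dose in 100% PEG200. Plasma and tumour tissue collected at 6 and 24 h, 3 mice per time point. Values are mean ± SD.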

VCaP [15] = assay: Antitumor activity against human VCaP cells xenografted in CB17 SCID mouse assessed as tumor growth inhibition at 30 mg/kg, po administered for 21 days; type: functional; conditions: 504 h, time 21 day, read-out: TGI

Sequence of Cytochrome P450 2C19 (P33261 whole entry): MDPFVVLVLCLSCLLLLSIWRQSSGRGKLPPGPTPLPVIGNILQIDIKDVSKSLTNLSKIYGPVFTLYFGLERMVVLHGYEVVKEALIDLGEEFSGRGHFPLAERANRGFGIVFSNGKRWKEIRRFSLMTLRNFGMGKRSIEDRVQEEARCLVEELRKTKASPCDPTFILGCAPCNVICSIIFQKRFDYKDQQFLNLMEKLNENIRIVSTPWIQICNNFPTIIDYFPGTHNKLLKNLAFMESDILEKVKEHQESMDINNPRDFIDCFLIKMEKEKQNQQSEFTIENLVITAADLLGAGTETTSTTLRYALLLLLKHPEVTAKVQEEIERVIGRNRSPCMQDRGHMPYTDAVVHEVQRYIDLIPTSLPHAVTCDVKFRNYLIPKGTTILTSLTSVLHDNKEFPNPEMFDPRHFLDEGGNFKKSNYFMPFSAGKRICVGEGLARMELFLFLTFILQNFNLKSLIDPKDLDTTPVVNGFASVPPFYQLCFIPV

## C[C@H]1CC2(CCN(c3ccc(C(=O)N4CCN(C5CN(c6ccc7c(c6)C(=O)N(C6CCC(=O)NC6=O)C7=O)C5)CC4)cc3)CC2)CN1c1ccc(C#N)c(Cl)c1 (stereo partly drawn)
[1]
  concentration at 1 h: 495 ng/mL
Androgen receptor
  EC50: 0.6 nM
VCaP [2]
  Activity: inactive
LNCaP
  Activity: inactive
VCaP [3]
  Activity: Dose-Dependent Effect
[4]
  Activity: 79%
[5]
  t1/2: > 2 h
[6]
  t1/2: > 2 h
[7]
  t1/2: > 2 h
[8]
  t1/2: > 2 h
[9]
  PPB: 99.2%
Cytochrome P450 2C19
  IC50: > 10000 nM
[10]
  clearance: 4.6 mL/min/kg
[11]
  F: 53%
Mus musculus [12]
  Activity: Active
Mus musculus [13]
  Activity: Active
[14]
  concentration at 6 h: 946 ng/mL
VCaP [15]
  inhibition in vivo at 30 mg/kg: 80%
